Source: article PMC13022283 (Scientific Reports, 2026)

Assays:
[1] = target: T1, h-NTPDase3 (Homo sapiens, UniProt O75355); assay: h-NTPDase activity assay; format: biochemical; settings: for inhibition at 100 µM: read-out: % Inhibition h-NTPDase3
T1 sequence (O75355 1-529): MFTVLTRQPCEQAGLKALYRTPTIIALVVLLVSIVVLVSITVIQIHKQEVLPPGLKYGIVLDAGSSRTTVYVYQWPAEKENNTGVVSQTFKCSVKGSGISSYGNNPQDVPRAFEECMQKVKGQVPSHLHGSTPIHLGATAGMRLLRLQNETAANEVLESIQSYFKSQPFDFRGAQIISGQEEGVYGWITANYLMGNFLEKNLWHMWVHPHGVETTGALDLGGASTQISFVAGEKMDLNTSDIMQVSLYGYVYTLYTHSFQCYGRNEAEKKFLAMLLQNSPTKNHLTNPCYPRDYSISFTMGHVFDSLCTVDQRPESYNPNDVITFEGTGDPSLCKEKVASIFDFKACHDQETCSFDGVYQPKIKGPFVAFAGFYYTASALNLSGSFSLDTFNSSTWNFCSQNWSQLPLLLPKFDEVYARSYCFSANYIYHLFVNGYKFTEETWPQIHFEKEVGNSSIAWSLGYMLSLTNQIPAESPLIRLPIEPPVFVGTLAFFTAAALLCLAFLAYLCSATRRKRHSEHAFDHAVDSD
Summary of the method: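 Human NTPDase1, -2, -3 or -8 came from COS-7 cells transfected with plasmids via Lipofectamine, harvested at 44–48 h, sonicated and cleared of nuclei, with protein measured by Bradford. Enzyme per well was 12, 37, 43 or 63 ng respectively. Compound (0.1 mM final) was pre-incubated 10 min at 37 °C in 50 mM Tris–HCl, 5 mM CaCl2, pH 7.4. The reaction was started with ATP (100 µM), run 15 min, and stopped with malachite green; Pi was read at 630 nm.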

[2] = target: T2, h-NTPDase2 (Homo sapiens, UniProt Q9Y5L3); assay: h-NTPDase activity assay; format: biochemical; settings: for inhibition at 100 µM: read-out: % Inhibition h-NTPDase2
T2 sequence (Q9Y5L3 1-495): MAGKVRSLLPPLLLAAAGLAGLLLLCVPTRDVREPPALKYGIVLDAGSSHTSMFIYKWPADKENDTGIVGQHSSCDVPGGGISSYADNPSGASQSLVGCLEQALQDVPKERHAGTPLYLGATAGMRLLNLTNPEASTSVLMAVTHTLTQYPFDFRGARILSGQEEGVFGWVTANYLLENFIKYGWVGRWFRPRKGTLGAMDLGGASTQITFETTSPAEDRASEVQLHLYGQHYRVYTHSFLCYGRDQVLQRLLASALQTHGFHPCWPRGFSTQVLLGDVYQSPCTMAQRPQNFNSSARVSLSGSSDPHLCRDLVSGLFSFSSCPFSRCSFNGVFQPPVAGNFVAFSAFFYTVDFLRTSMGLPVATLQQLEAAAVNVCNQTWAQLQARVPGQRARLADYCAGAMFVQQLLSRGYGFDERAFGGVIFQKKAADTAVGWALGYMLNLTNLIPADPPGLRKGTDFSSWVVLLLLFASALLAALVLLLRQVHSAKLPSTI

[3] = MTT assay; format: cell-based, human; settings: human, MCF-7 breast cancer cells, MCF-7, 100 μM; for cytotoxicity at 24 h, 100 µM: % Cytotoxicity ± SD; for viability at 24 h, 100 µM: % Viability
[4] = target: T3, h-e5’NT (Homo sapiens, UniProt P21589); assay: h-e5’NT activity assay; format: biochemical; settings: for inhibition at 100 µM: read-out: % Inhibition h-e5’NT
T3 sequence (P21589 27-574): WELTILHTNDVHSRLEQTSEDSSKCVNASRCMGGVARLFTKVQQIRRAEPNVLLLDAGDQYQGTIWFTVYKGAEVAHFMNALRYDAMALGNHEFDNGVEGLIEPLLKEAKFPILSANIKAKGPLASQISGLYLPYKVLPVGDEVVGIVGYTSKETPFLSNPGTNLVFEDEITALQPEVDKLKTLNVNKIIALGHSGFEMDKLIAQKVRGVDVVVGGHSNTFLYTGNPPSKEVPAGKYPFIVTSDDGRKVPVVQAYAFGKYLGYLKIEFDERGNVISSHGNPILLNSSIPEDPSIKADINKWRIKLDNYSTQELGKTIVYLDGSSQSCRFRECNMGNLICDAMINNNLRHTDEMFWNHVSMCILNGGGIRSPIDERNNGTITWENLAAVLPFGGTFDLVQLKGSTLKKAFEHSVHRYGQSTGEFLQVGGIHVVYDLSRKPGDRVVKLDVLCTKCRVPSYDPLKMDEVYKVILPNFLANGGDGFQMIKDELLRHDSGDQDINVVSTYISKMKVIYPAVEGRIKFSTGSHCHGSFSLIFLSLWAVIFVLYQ
Summary of the method: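 Human ecto-5′-nucleotidase from transfected COS-7 cells was pre-incubated 10 min at 37 °C with compound (0.1 mM final) in 50 mM Tris–HCl with MgCl₂ and CaCl₂, pH 7.4. The reaction was started with AMP (2 mM solution as added) and run 20 min at 37 °C. Released phosphate was detected with malachite green at 630 nm, in triplicate.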

[5] = target: T4, h-NTPDase8 (Homo sapiens, UniProt Q5MY95); assay: h-NTPDase activity assay; format: biochemical; settings: for inhibition at 100 µM: read-out: % Inhibition h-NTPDase8, at 100 µM
T4 sequence (Q5MY95 1-495): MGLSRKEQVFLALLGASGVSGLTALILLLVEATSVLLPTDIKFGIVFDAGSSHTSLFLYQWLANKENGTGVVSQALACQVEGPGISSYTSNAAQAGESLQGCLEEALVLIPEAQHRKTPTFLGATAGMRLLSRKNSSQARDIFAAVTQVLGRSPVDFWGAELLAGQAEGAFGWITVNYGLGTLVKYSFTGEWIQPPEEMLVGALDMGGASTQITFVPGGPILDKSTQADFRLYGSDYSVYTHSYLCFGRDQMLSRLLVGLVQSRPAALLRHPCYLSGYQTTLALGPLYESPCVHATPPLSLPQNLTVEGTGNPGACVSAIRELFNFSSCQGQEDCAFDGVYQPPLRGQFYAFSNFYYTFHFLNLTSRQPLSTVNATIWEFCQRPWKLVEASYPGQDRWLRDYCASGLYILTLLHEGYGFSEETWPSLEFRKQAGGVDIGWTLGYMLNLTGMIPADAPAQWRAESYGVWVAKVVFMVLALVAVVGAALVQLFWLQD

SMILES	inhibition at 100 µM [1]	inhibition at 100 µM [2]	cytotoxicity at 24 h, 100 µM [3]	viability at 24 h, 100 µM [3]	IC50 [4]	inhibition at 100 µM [4]	inhibition at 100 µM [5]	IC50 [1]	IC50 [5]	IC50 [2]
Cc1ccc(F)cc1NC(=O)c1ccc2ncccc2c1 [Compound 4l, N-(5-fluoro 2-methylphenyl)quinoline-6-carboxamide]	36.1%	41.2%	39.5 ± 15.5%	60.5%	470 ± 260 nM	61%	26.1%			
O=C(Nc1ccccc1I)c1ccc2ncccc2c1 [Compound 4h, N-(2-iodophenyl)quinoline-6-carboxamide]	85%	28.3%	49.7 ± 2.17%	50.3%	390 ± 100 nM	87%	65.6%	880 ± 290 nM	3290 ± 360 nM	
Cc1ccc(CNC(=O)c2ccc3ncccc3c2)cc1 [Compound 4c, N-(4-methylbenzyl)quinoline-6-carboxamide]	78.4%	68.4%	42.2 ± 0.81%	57.8%	190 ± 10 nM	50.7%	70.9%	670 ± 270 nM	990 ± 130 nM	6390 ± 1070 nM
O=C(Nc1ccc(F)cc1F)c1ccc2ncccc2c1 [Compound 4e, N-(2,4 difluorophenyl)quinoline-6-carboxamide]	40.2%	36.4%	14.6 ± 2.48%	85.4%	540 ± 90 nM	66.9%	39.5%			
O=C(NCc1ccc(F)cc1)c1ccc2ncccc2c1 [Compound 4b, N-(4-fluorobenzyl)quinoline-6-carboxamide]	67.8%	26.2%	25.1 ± 6.08%	74.9%		37%	83%	350 ± 170 nM	440 ± 80 nM	
O=C(Nc1ccccn1)c1ccc2ncccc2c1 [Compound 4g, N-(pyridin-2-yl)quinoline-6-carboxamide]	81.7%	33.9%	47.4 ± 1.8%	52.6%	340 ± 70 nM	82%	20.4%	320 ± 50 nM		
O=C(Nc1c(F)cccc1F)c1ccc2ncccc2c1 [Compound 4d, N-(2,6 difluorophenyl)quinoline-6-carboxamide]	58.4%	80.1%	48 ± 12.7%	52%		35.6%	33%	820 ± 70 nM		920 ± 170 nM
O=C(Nc1ccc(I)cc1)c1ccc2ncccc2c1 [Compound 4k, N-(4-Iodophenyl)quinoline-6-carboxamide]	38.5%	18.6%	56.9 ± 16.9%	43 to 45%		28.4%	27%			
